Experimental data reported in ChEMBL document CHEMBL1154944, “Azole-based inhibitors of AKT/PKB for the treatment of cancer” (Bioorg Med Chem Lett, 2010).

Legend:
[1] = biological target: T1, RAC-alpha serine/threonine-protein kinase (Homo sapiens, UniProt P31749); assay: Inhibition of AKT1 after 10 mins by [gamma33]ATP assay
[2] = biological target: Cyclin-dependent kinase 2 (Homo sapiens, UniProt P24941); assay: Inhibition of CDK2
[3] = Inhibition of PKA
[4] = AUC (0 to 24 hrs) in Sprague-Dawley rat at 5 mg/kg, po; assay type: ADME, organism-based; set-up: time < 24 hr, dose 5 mg/kg, route oral; settings: plasma
How it was run: (§1)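 Male Sprague Dawley rats (n = 3) given 5 mg/kg orally in 2% HPMC, 1% Tween 80, pH 2.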

[5] = tested on: U-87 MG; assay: Inhibition of tumor growth in human U87MG cells xenografted in CD1 nude mouse assessed as tumor volume po QD for 18 days relative to control; assay type: functional, organism-based; settings: U-87MG ATCC
How it was run: (§2)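 10-week-old female CD1 nude mice injected sc in the flank with 5 × 10⁶ U-87 MG cells in DMEM. On day 10, randomized (n = 10) at ~200 mm³, then dosed po once daily for 18 d with supplemented diet. Tumors and body weight recorded twice weekly. Volume = length × width × height, analyzed by RMANOVA versus vehicle.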

[6] = biological target: Vascular endothelial growth factor receptor 2 (Homo sapiens, UniProt P35968); assay: Inhibition of KDR
Vascular endothelial growth factor receptor 2, sequence (P35968 whole entry): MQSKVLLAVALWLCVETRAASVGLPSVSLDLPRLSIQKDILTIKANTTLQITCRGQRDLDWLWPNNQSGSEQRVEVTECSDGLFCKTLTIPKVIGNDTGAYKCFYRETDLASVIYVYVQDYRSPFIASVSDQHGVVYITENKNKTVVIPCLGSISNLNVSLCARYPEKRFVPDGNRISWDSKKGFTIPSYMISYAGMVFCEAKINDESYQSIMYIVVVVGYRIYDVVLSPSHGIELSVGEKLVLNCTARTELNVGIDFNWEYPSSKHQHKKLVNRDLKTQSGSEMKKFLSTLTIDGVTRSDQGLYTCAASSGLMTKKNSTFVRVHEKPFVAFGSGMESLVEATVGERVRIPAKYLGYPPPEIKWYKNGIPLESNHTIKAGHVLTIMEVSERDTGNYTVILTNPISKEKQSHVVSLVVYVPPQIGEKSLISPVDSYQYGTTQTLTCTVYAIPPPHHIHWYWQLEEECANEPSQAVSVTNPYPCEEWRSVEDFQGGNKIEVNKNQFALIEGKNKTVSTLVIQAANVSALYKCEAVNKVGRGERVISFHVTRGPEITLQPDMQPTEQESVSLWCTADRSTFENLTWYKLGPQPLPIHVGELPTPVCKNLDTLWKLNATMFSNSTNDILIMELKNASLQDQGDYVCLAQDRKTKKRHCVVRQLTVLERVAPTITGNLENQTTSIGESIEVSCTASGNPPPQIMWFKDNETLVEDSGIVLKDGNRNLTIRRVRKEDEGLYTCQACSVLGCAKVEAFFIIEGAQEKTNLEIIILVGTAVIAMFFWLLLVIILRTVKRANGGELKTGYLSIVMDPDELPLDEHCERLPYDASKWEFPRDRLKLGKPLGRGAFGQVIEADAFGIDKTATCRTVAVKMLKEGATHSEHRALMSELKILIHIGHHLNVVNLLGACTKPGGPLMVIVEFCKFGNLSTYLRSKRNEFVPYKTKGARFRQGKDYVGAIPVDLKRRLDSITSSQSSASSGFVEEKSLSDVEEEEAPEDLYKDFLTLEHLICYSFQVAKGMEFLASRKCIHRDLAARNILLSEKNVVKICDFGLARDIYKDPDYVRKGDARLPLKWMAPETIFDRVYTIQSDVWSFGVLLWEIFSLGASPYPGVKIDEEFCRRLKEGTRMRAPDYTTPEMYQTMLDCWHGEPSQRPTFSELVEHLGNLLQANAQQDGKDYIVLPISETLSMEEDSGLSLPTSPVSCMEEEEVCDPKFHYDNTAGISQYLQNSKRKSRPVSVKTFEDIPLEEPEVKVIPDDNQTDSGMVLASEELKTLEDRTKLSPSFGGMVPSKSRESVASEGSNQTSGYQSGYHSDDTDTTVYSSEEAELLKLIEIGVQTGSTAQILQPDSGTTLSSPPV

[7] = Cytotoxicity against human U87MG cells after 3 days by alamar blue assay; assay type: functional, cell-based, U-87MG ATCC; settings: U-87 MG, 72 h
How it was run: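 U-87 MG cells seeded at 6000 cells/well in 5% FBS and treated with threefold serial dilutions for three days. Viability read by alamarBlue staining.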

[8] = Volume of distribution at steady state in Sprague-Dawley rat at 2 mg/kg, iv; assay type: ADME, organism-based; set-up: dose 2 mg/kg, route intravenous; settings: in vivo, read-out: Vdss
How it was run: (§3)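 Male Sprague Dawley rats (n = 3) given 2 mg/kg intravenously in DMSO.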

[9] = Plasma concentration in mouse at 30 mg/kg, po after 6 hrs; assay type: ADME, organism-based; set-up: dose 30 mg/kg, route oral
[10] = biological target: Cyclin-dependent kinase 1 (Homo sapiens, UniProt P06493); assay: Inhibition of CDK1
Cyclin-dependent kinase 1, sequence (P06493 whole entry): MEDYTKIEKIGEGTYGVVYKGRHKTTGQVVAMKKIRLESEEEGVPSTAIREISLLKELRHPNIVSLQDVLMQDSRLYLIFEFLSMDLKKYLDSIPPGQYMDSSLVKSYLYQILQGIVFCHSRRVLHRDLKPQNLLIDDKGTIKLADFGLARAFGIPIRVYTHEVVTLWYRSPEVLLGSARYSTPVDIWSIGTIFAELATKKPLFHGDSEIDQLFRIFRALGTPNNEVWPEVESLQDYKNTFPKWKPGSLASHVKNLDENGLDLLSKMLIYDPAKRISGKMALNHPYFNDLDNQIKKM

[11] = tested on: Mus musculus; assay: Inhibition of HGF-stimulated AKT signaling pathway in mouse liver assessed as phosphorylated PRAS40 level at 30 mg/kg, po dosed 6 hrs prior to HGF challenge and measured after 5 mins by ELISA; assay type: functional
How it was run: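 Mice (n = 3, female) dosed 30 mg/kg po in 0.1% PBS/BSA. At 6 h, HGF given by tail-vein injection. Livers harvested 5 min later, and phospho- and total PRAS40 measured by ELISA; inhibition taken from pPRAS40/total ratio. Factorial ANOVA with Dunnett's post hoc test.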

[12] = tested on: Mus musculus; assay: Toxicity in human U87MG cells xenografted CD1 nude mouse assessed as loss in body weight po QD for 18 days relative to control; assay type: organism-based, U-87MG ATCC; settings: in vivo, 432 h; how it was run: as §2
[13] = biological target: Mast/stem cell growth factor receptor Kit (Homo sapiens, UniProt P10721); assay: Inhibition of cKIT
Mast/stem cell growth factor receptor Kit, sequence (P10721 whole entry): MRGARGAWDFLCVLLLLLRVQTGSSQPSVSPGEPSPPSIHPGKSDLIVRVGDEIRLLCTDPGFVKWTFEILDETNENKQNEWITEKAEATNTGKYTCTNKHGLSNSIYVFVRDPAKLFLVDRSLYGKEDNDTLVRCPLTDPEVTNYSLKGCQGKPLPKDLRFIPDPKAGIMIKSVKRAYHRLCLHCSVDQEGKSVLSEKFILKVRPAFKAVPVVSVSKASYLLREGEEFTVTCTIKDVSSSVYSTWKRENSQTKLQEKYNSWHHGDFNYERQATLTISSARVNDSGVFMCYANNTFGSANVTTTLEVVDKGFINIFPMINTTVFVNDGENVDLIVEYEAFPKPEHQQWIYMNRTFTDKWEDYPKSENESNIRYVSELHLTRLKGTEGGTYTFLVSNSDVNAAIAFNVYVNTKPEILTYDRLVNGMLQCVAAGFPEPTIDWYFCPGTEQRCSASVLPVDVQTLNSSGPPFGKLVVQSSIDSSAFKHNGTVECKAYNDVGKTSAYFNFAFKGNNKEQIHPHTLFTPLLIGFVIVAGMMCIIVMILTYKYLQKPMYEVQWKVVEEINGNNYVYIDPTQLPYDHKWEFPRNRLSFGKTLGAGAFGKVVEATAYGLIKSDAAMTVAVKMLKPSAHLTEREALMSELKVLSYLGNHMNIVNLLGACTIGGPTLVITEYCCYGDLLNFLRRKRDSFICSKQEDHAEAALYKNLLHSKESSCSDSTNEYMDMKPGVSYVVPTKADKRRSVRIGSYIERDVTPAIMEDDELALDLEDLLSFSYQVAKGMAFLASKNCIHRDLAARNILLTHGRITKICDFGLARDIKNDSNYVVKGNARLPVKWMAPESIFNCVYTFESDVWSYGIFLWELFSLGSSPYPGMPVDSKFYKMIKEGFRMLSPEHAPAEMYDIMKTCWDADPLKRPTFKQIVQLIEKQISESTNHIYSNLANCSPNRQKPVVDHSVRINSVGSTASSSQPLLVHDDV

[14] = Oral bioavailability in Sprague-Dawley rat at 5 mg/kg; assay type: ADME, organism-based; settings: in vivo; how it was run: as §1
[15] = Antitumor activity against human U87MG cells xenografted in CD1 nude mouse assessed as inhibition of tumor growth at 30 mg/kg, po QD for 18 days relative to control; assay type: functional, U-87MG ATCC; settings: U-87 MG, 432 h, read-out: GI; how it was run: as §2
[16] = Half life in Sprague-Dawley rat at 2 mg/kg, iv; assay type: ADME, organism-based; set-up: dose 2 mg/kg, route intravenous; settings: in vivo; how it was run: as §3
[17] = biological target: T1, RAC-alpha serine/threonine-protein kinase; assay: Inhibition of human AKT1 in human U87MG cells assessed as PRAS40 phosphorylation after 1 hr by ELISA; assay type: cell-based, U-87MG ATCC
How it was run: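 U-87 MG cells in 5% FBS incubated with inhibitor in threefold serial dilutions for 1 h at 37 °C, then lysed. Phospho-PRAS40 (Thr246) quantified by ELISA and normalized to total PRAS40. Mean ± SD where three or more measurements.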

[18] = Cmax in Sprague-Dawley rat at 5 mg/kg, po; assay type: ADME, organism-based; set-up: dose 5 mg/kg, route oral; settings: in vivo; how it was run: as §1
[19] = Plasma concentration in human U87MG cells xenografted CD1 nude mouse at 30 mg/kg, po QD for 18 days measured after 3 hrs post last dose; assay type: ADME, organism-based, U-87MG ATCC; set-up: dose 30 mg/kg, route oral
How it was run: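 Female CD1 nude mice bearing U-87 MG tumors (n = 10) dosed 30 mg/kg po daily for 18 d. Plasma sampled 3 h after the last dose.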

[20] = tested on: U-87MG ATCC; assay: Selectivity ratio of IC50 for AKT1 in human U87MG cells to IC50 for AKT1; assay type: cell-based
[21] = Clearance in Sprague-Dawley rat at 2 mg/kg, iv; assay type: ADME, organism-based; set-up: dose 2 mg/kg, route intravenous; settings: in vivo; how it was run: as §3

T1 sequence (P31749 whole entry): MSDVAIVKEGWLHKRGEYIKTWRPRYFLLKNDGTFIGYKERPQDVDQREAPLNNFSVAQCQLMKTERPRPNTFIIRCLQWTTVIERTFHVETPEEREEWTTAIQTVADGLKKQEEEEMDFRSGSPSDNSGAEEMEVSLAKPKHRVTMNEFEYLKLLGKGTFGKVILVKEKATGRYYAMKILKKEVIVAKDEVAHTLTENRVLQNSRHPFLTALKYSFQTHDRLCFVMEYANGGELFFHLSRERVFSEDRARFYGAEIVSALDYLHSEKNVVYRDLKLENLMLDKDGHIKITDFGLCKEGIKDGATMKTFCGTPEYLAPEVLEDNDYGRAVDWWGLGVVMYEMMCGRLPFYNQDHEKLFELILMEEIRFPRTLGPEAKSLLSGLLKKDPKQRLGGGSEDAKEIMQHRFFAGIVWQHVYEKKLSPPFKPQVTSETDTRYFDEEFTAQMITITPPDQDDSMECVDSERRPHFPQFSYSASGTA

Structure (SMILES) | IC50 [1] [nM] | IC50 [2] [nM] | IC50 [3] [nM] | IC50 [17] [nM] | other results
Cn1nc(N)c2ccc(-c3cnc(NC[C@@H](N)Cc4ccc(C(F)(F)F)cc4)s3)cc21 | 2410 | > 2000 | 119 |  | 
Nc1noc2ccc(-c3cnc(NC[C@@H](N)Cc4ccc(C(F)(F)F)cc4)s3)cc12 | 453 | > 2000 | 417 |  | 
N[C@H](CNc1cnc(-c2ccc3cnccc3c2)s1)Cc1ccc(C(F)(F)F)cc1 | 404 | 1070 | 187 |  | 
N[C@H](CNc1ncc(-c2ccc3cn[nH]c3c2)s1)Cc1ccc(C(F)(F)F)cc1 | 613 | > 1000 | 334 |  | 
Cn1ncc2ccc(-c3cnc(NC[C@@H](N)Cc4ccc(C(F)(F)F)cc4)s3)cc21 | 895 |  | 230 |  | 
N[C@H](CNc1ncc(-c2ccc3nnccc3c2)s1)Cc1ccc(C(F)(F)F)cc1 | 141 | > 2000 | 489 |  | 
N[C@H](CNc1ncc(-c2ccc3cn[nH]c(=O)c3c2)s1)Cc1ccc(C(F)(F)F)cc1 | > 1000 | > 1000 | 485 |  | 
N[C@H](CNc1ncc(-c2ccc3c(c2)CCC(=O)N3)s1)Cc1ccc(C(F)(F)F)cc1 | 3320 | > 25000 | 2400 |  | 
N[C@H](CNc1nnc(-c2ccc3cnccc3c2)o1)Cc1ccc(C(F)(F)F)cc1 | 85 | 348 | 133 |  | 
N[C@H](CCc1nc(-c2ccc3cnccc3c2)no1)Cc1ccc(C(F)(F)F)cc1 | 1600 | 4630 | 980 |  | 
N[C@H](CNc1ncc(-c2ccc3cncnc3c2)s1)Cc1ccc(C(F)(F)F)cc1 | 35 | 136 | 126 | 1300 | Ratio IC50 [20]: 37
NC(=O)c1ccc(-c2cnc(NC[C@@H](N)Cc3ccc(C(F)(F)F)cc3)s2)cc1 | > 3000 | > 10000 | > 3000 |  | 
N[C@H](CNc1ncc(-c2ccc3c(c2)CNC3=O)s1)Cc1ccc(C(F)(F)F)cc1 | 95 | > 9000 | 356 | 6000 | 
N[C@H](CCc1cc(-c2ccc3cnccc3c2)no1)Cc1ccc(C(F)(F)F)cc1 | 40 | 117 | 50 | 3800 | Ratio IC50 [20]: 95

Compounds with a lower IC50 [1], results first:

IC50 [1] [nM] | IC50 [2] [nM] | IC50 [3] [nM] | IC50 [17] [nM] | Structure (SMILES) | other results
3.2 |  | 7.6 |  | N[C@H](CNc1nnc(-c2ccc3cnccc3c2)s1)Cc1ccc(C(F)(F)F)cc1 | 
18.3 | 185 |  | 300 | N[C@H](CNc1ncc(-c2ccc3c(c2)CC(=O)N3)s1)Cc1ccc(C(F)(F)F)cc1 | AUC(0-t) at 24 h [4]: 2600 ng·h/mL; inhibition [5]: Dose-dependent effect; IC50 [6]: 300 nM; IC50 [7]: 630 nM; Vd [8]: 6.8 L/kg; concentration at 6 h [9]: 3.5 µM; IC50 [10]: 250 nM; inhibition in vivo at 30 mg/kg [11]: 43%; Activity [12]: 2%; IC50 [13]: 110 nM; bioavailability [14]: 64%; inhibition in vivo at 30 mg/kg [15]: 93%; half-life [16]: 4.3 h; Cmax [18]: 417 ng/mL; concentration at 3 h [19]: 6.2 µM
15.4 | 276 | 179 | 630 | Cn1c(=O)[nH]c2ccc(-c3cnc(NC[C@@H](N)Cc4ccc(C(F)(F)F)cc4)s3)cc21 | 
8.5 |  | 39.9 | 730 | N[C@H](CNc1ncc(-c2ccc3[nH]ncc3c2)s1)Cc1ccc(Cl)cc1 | Ratio IC50 [20]: 86
11.6 | 15.4 | 8.6 | 890 | Nc1cc2cc(-c3cnc(NC[C@@H](N)Cc4ccc(C(F)(F)F)cc4)s3)ccc2cn1 | Ratio IC50 [20]: 77
17 | 93 | 40 |  | N[C@H](CNc1cc(-c2ccc3cnccc3c2)no1)Cc1ccc(C(F)(F)F)cc1 | 
27 | 285 | 143 | 920 | N[C@H](CNc1ncc(-c2ccc3[nH]c(=O)sc3c2)s1)Cc1ccc(C(F)(F)F)cc1 | 
4.9 | 12.4 | 5.9 | 430 | N[C@H](CNc1ncc(-c2ccc3cnccc3c2)s1)Cc1ccc(C(F)(F)F)cc1 | Ratio IC50 [20]: 88; AUC(0-t) at 24 h [4]: 387 ng·h/mL; clearance [21]: 45 mL/min/kg; Vd [8]: 7.1 L/kg; concentration at 6 h [9]: 1.5 µM; inhibition in vivo at 30 mg/kg [11]: 4%; bioavailability [14]: 20%; half-life [16]: 2.9 h; Cmax [18]: 66 ng/mL
8 | 138 | 326 | 500 | N[C@H](CNc1ncc(-c2ccc3[nH]c(=O)oc3c2)s1)Cc1ccc(C(F)(F)F)cc1 | AUC(0-t) at 24 h [4]: 348 ng·h/mL; clearance [21]: 26.7 mL/min/kg; Vd [8]: 6.7 L/kg; bioavailability [14]: 11%; half-life [16]: 3.8 h; Cmax [18]: 68 ng/mL
